For data set [1], the system named is Liver. As to the kind of experiment: Half life in mouse liver microsomes at 10 uM by LC-MS/MS analysis. Format: ADME, microsome. The note with it: microsomes, 10 µM. In general terms: Liver microsomes are vesicles of endoplasmic reticulum, rich in cytochrome P450 enzymes.
In data set [2] the test system is Blood. As to the kind of experiment: Tmax in mouse blood assessed as (S)-7-Methoxy-N-methyl-9-oxo-11,12,13,13a-tetrahydro-9H-benzo[e]imidazo[5,1-c]pyrrolo[1,2-a][1,4]diazepine-1-carboxamide at 5 mg/kg, ip by LC/MS/MS analysis. The class given is ADME, organism-based. The note with it: in vivo.
The subject of data set [3] is Mus musculus. Put plainly: Antiasthamatic effect in BALB/c mouse model of ovalbumin-induced asthma assessed as inhibition of airway hyperresponsiveness at 40 mg/kg, ip bid for 5 days. Format: functional, organism-based.
The test system of data set [4] is Brain. Put plainly: AUC (0 to t) in mouse brain at 5 mg/kg, ip by LC/MS/MS analysis. The class given is ADME, organism-based. The note with it: in vivo.
Data set [5] is described as follows: Elimination rate constant in mouse brain at 5 mg/kg, ip by LC/MS/MS analysis. Format: ADME, organism-based.
Data set [6] in a line: Cytotoxicity in human BEAS2B cells after 48 hrs by Cell-titer Glo reagent based assay. Details: species or system BEAS-2B. The settings on record: read-out: LD50. The method in brief: (§1)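 Cells (HEK293, HepG2 or BEAS2B) exposed to compounds at a range of concentrations for 48 h; viability read by Cell-Titer Glo luminescence. Normalized to DMSO (negative) and 3-dibutylamino-1-(4-hexyl-phenyl)-propan-1-one at 150 μM final in DMSO (positive).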

Data set [7] in a line: Elimination rate constant in mouse lung at 5 mg/kg, ip by LC/MS/MS analysis. The class given is ADME, organism-based.
The subject of data set [8] is Liver. Put plainly: Metabolic stability in mouse liver microsomes assessed as compound remaining at 10 uM after 1 hr by LC-MS/MS analysis. Format: ADME, microsome. The method in brief: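 Compound stability was measured in human or mouse liver microsomes as percent remaining after 1 h. Data came from two independent experiments, each run in triplicate.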
Data set [9] in a line: Cmax in mouse blood at 5 mg/kg, ip by LC/MS/MS analysis. Further details: dose 5 mg/kg, route intraperitoneal. Format: ADME, organism-based.
Data set [10] is described as follows: Cytotoxicity in HEK293 cells after 48 hrs by Cell-titer Glo reagent based assay. The note with it: human, read-out: LD50. The method in brief: as §1
The species named for another data set is Cavia porcellus. Put plainly: Inhibition of substance P-induced smooth muscle contractile force in guinea pig tracheal rings at 16 uM after 1 hr. Format: functional.
Another data set deals with Lung. Put plainly: AUC (0 to t) in mouse lung at 5 mg/kg, ip by LC/MS/MS analysis. The class given is ADME, organism-based. The settings on record: in vivo.
A short description of data set [11]: Elimination rate constant in mouse blood at 5 mg/kg, ip by LC/MS/MS analysis. Format: ADME, organism-based.
For data set [12], the system named is Blood. Put plainly: AUC (0 to t) in mouse blood assessed as (S)-7-Methoxy-N-methyl-9-oxo-11,12,13,13a-tetrahydro-9H-benzo[e]imidazo[5,1-c]pyrrolo[1,2-a][1,4]diazepine-1-carboxamide at 5 mg/kg, ip by LC/MS/MS analysis. The settings on record: in vivo. The class given is ADME, organism-based.
In data set [13] the test system is Brain. As to the kind of experiment: Cmax in mouse brain at 5 mg/kg, ip by LC/MS/MS analysis. Format: ADME, organism-based. The note with it: in vivo. Details: dose 5 mg/kg, route intraperitoneal.
Data set [14] can be described thus: AUC (0 to t) in mouse blood at 5 mg/kg, ip by LC/MS/MS analysis. The class given is ADME, organism-based.
Data set [15] concerns Blood. Put plainly: Elimination rate constant in mouse blood assessed as (S)-7-Methoxy-N-methyl-9-oxo-11,12,13,13a-tetrahydro-9H-benzo[e]imidazo[5,1-c]pyrrolo[1,2-a][1,4]diazepine-1-carboxamide at 5 mg/kg, ip by LC/MS/MS analysis. Format: ADME, organism-based. The note with it: in vivo.
The nature of data set [16]: Tmax in mouse lung at 5 mg/kg, ip by LC/MS/MS analysis. Format: ADME, organism-based.
The nature of data set [17]: Cmax in mouse lung at 5 mg/kg, ip by LC/MS/MS analysis. The class given is ADME, organism-based. Details: dose 5 mg/kg, route intraperitoneal.
In data set [18] the test system is Mus musculus. As to the kind of experiment: Neurotoxicity in Swiss Webster mouse assessed as induction of senorimotor impairment at 40 mg/kg, ip administered 10 mins prior to testing and measured for 3 mins at 10 to 60 mins after drug administration by rotarod method. The class given is toxicity, organism-based. The note with it: in vivo. The gist of the method: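 Swiss Webster mice, pre-trained at 15 rpm until they held on for 3 min at three consecutive sessions, were given a single i.p. dose of 40 mg/kg in 10% DMSO/40% propylene glycol/50% PBS. Rotarod at 15 rpm for 3 min at 10, 30 and 60 min after dosing. Falls before 3 min scored as fail, with time of fall recorded. N = 10, mean ± SEM. Vehicle and diazepam 5 mg/kg i.p. controls. Mice rested 2–3 days between doses.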
For orientation: In the rotarod test animals must keep their balance on a rotating rod.

The nature of data set [19]: Half life in human liver microsomes at 10 uM by LC-MS/MS analysis. The class given is ADME, microsome.
For data set [20], the system named is Blood. Put plainly: Drug metabolism in mouse blood assessed as (S)-7-Methoxy-N-methyl-9-oxo-11,12,13,13a-tetrahydro-9H-benzo[e]imidazo[5,1-c]pyrrolo[1,2-a][1,4]diazepine-1-carboxamide formation at 5 mg/kg, ip after 3 mins by LC/MS/MS analysis. Format: ADME, organism-based. The settings on record: in vivo, 0.05 h.
Data set [21] relates to Blood. As to the kind of experiment: Half life in mouse blood assessed as (S)-7-Methoxy-N-methyl-9-oxo-11,12,13,13a-tetrahydro-9H-benzo[e]imidazo[5,1-c]pyrrolo[1,2-a][1,4]diazepine-1-carboxamide at 5 mg/kg, ip by LC/MS/MS analysis. The class given is ADME, organism-based. The note with it: in vivo.
The nature of data set [22]: Half life in mouse brain at 5 mg/kg, ip by LC/MS/MS analysis. Format: ADME, organism-based.

Structures are written as SMILES. The source made the active and inactive calls. The calls are words filed in the database; no cut-off is given here. A value given as a limit tells only on which side of the number the result lay.

Consider one compound from ChEMBL document CHEMBL3992505, “Optimization of substituted imidazobenzodiazepines as novel asthma treatments” (Eur J Med Chem, 2017).

For orientation: Tmax means the time at which the peak concentration occurs. As usually defined, the Cmax is the maximum level reached in the sampled fluid or tissue. What is called AUC(0-t) is exposure summed from dosing to a finite time, without extrapolation to infinity. Lower therefore signals low exposure. Broadly, the half-life is how long it takes for the measured level to halve. A high value points to slow loss.

As for `COc1ccc2c(c1)C(=O)N1CCC[C@H]1c1c(C(=O)N(C)C)ncn1-2`, the t1/2 in the data set with Liver [1] stood at 63.3 min; in the data set with Blood [21], 24.3 min. Also, the Tmax in the data set with Blood [2] is 40 min; in data set [16], 3 min. In the data set on Mus musculus [3], the outcome was Active. Besides, the AUCt turned out to be 2701 ng·min/g in the data set with Brain [4], 764 ng·min/g in the data set on Lung and 64675 ng·min/mL in the data set on Blood [12]. Besides, the k el in data set [5] was 0.00112 s⁻¹; in data set [7], 0.000983 s⁻¹; in data set [11] it was 0.0013 s⁻¹. Also, the CC50 at 48 h in [6] and in data set [10] was more than 400 µM throughout. Further, the Stability with Liver [8] was determined as 82.5%. Besides, the Cmax in [9] was 691 ng/mL; in the data set with Brain [13], 123 ng/g; in data set [17] it was 30 ng/g. Moreover, the inhibition result in the data set filed under Cavia porcellus was “Active”. The compound further had an AUC(0-t) in data set [14] of 103 ng·h/mL. For the same compound, the Kel with Blood [15] stood at 0.028 min⁻¹. For the same compound, the Activity entry in the data set with Mus musculus [18] was “Non-Toxic”. Further, the half-life at 10 µM in [19] is 705 min. Moreover, the Drug metabolism entry in the data set with Blood [20] is reported as “Metabolite_Detected”. In [22], this compound yielded a half-life of 10.3 min.
